Results as given in publication PMC10653054 (ACS Omega, 2023).

System: normal human dermal fibroblast (HDF) cells
Assay: MTT cytotoxicity assay, normal HDF cells
Type: cell-based
Conditions: 48 h, read-out: In vitro antiproliferative effects (IC50) HDF
Summary of the method: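 Cells came from the National Cell Bank of Iran and were grown in RPMI-1640 or DMEM with 10% FBS at 37 °C, 5% CO2 and 100% humidity. Test compounds in 0.1% DMSO (n = 3) were incubated 48 h, then MTT for 3 h, with formazan OD read at 570 nm. Controls were 0.1% DMSO (negative) and etoposide (positive). IC50 came from dose–response curves, mean ± SE of at least three independent experiments.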

SMILES	IC50 [µM]
O=c1[nH]nc(O)c2c(-c3cccc(Br)c3)c3n(c12)CCn1cccc1-3 [7k, 12-(3-Bromophenyl)-11-hydroxy-5,6-dihydropyrrolo[2″,1″:3′,4′]pyrazino[1′,2′:1,5]pyrrolo [2,3-d]pyridazin-8(9H)-one]	> 100
Cc1cccc(-c2c3n(c4c(=O)[nH]nc(O)c24)CCn2cccc2-3)c1 [7d, 11-Hydroxy-12-(m-tolyl)-5,6-dihydropyrrolo[2″,1″:3′,4′]pyrazino[1′,2′:1,5]pyrrolo[2,3-d] pyridazin-8(9H)-one]	> 100
COC(=O)c1c(-c2cccc(O)c2)c2n(c1C(=O)OC)CCn1cccc1-2 [5c, Dimethyl-1-(3-hydroxyphenyl)-5,6-dihydrodipyrrolo[1,2-a:2′,1′-c]pyrazine-2,3-dicarboxylate]	> 100
O=c1[nH]nc(O)c2c(-c3cccc(O)c3)c3n(c12)CCn1cccc1-3 [7b, 11-Hydroxy-12-(3-hydroxyphenyl)-5,6-dihydropyrrolo[2″,1″:3′,4′]pyrazino[1′,2′:1,5] pyrrolo[2,3-d]pyridazin-8(9H)-one]	> 100
COC(=O)c1c(-c2cccc(OC)c2)c2n(c1C(=O)OC)CCn1cccc1-2 [5g, Dimethyl-1-(3-methoxyphenyl)-5,6-dihydrodipyrrolo[1,2-a:2′,1′-c]pyrazine-2,3-dicarboxylate]	> 100
COC(=O)c1c(-c2ccc(Cl)cc2Cl)c2n(c1C(=O)OC)CCn1cccc1-2 [5r, Dimethyl-1-(2,4-dichlorophenyl)-5,6-dihydrodipyrrolo[1,2-a:2′,1′-c]pyrazine-2,3-dicarboxylate]	> 100
COc1cc(-c2c3n(c4c(=O)[nH]nc(O)c24)CCn2cccc2-3)ccc1O [7o, 11-Hydroxy-12-(4-hydroxy-3-methoxyphenyl)-5,6-dihydropyrrolo[2″,1″:3′,4′]pyrazino [1′,2′:1,5]pyrrolo[2,3-d]pyridazin-8(9H)-one]	> 100
O=c1[nH]nc(O)c2c(-c3ccc([N+](=O)[O-])cc3)c3n(c12)CCn1cccc1-3 [7n, 11-Hydroxy-12-(4-nitrophenyl)-5,6-dihydropyrrolo[2″,1″:3′,4′]pyrazino[1′,2′:1,5] pyrrolo[2,3-d]pyridazin-8(9H)-one]	> 100
O=c1[nH]nc(O)c2c(-c3ccc(Cl)cc3Cl)c3n(c12)CCn1cccc1-3 [7p, 12-(2,4-Dichlorophenyl)-11-hydroxy-5,6-dihydropyrrolo[2″,1″:3′,4′]pyrazino [1′,2′:1,5]pyrrolo[2,3-d]pyridazin-8(9H)-one]	> 100
O=c1[nH]nc(O)c2c(-c3ccccc3)c3n(c12)CCn1cccc1-3 [7a, 11-Hydroxy-12-phenyl-5,6-dihydropyrrolo[2″,1″:3′,4′]pyrazino[1′,2′:1,5]pyrrolo[2,3-d] pyridazin-8(9H)-one]	> 100
Cc1ccccc1-c1c2n(c3c(=O)[nH]nc(O)c13)CCn1cccc1-2 [7c, 11-Hydroxy-12-(o-tolyl)-5,6-dihydropyrrolo[2″,1″:3′,4′]pyrazino[1′,2′:1,5]pyrrolo[2,3-d] pyridazin-8(9H)-one]	> 100
COC(=O)c1c(-c2ccccc2)c2n(c1C(=O)OC)CCn1cccc1-2 [5a, Dimethyl-1-phenyl-5,6-dihydrodipyrrolo[1,2-a:2′,1′-c]pyrazine-2,3-dicarboxylate]	> 100
COC(=O)c1c(-c2ccccc2O)c2n(c1C(=O)OC)CCn1cccc1-2 [5b, Dimethyl-1-(2-hydroxyphenyl)-5,6-dihydrodipyrrolo[1,2-a:2′,1′-c]pyrazine-2,3-dicarboxylate]	> 100
COC(=O)c1c(-c2ccc(OC)cc2)c2n(c1C(=O)OC)CCn1cccc1-2 [5h, Dimethyl-1-(4-methoxyphenyl)-5,6-dihydrodipyrrolo[1,2-a:2′,1′-c]pyrazine-2,3-dicarboxylate]	> 100
COC(=O)c1c(-c2cc(OC)c(OC)c(OC)c2)c2n(c1C(=O)OC)CCn1cccc1-2 [5s, Dimethyl-1-(3,4,5-trimethoxyphenyl)-5,6-dihydrodipyrrolo[1,2-a:2′,1′-c]pyrazine-2,3-dicarboxylate]	> 100
COC(=O)c1c(-c2cccc(C)c2)c2n(c1C(=O)OC)CCn1cccc1-2 [5e, Dimethyl-1-(3-tolyl)-5,6-dihydrodipyrrolo[1,2-a:2′,1′-c]pyrazine-2,3-dicarboxylate]	> 100
COC(=O)c1c(-c2ccc(Br)cc2)c2n(c1C(=O)OC)CCn1cccc1-2 [5n, Dimethyl-1-(4-bromophenyl)-5,6-dihydrodipyrrolo[1,2-a:2′,1′-c]pyrazine-2,3-dicarboxylate]	> 100
O=c1[nH]nc(O)c2c(-c3cccc(Cl)c3)c3n(c12)CCn1cccc1-3 [7i, 12-(3-Chlorophenyl)-11-hydroxy-5,6-dihydropyrrolo[2″,1″:3′,4′]pyrazino[1′,2′:1,5]pyrrolo [2,3-d]pyridazin-8(9H)-one]	> 100
COc1ccc(-c2c3n(c4c(=O)[nH]nc(O)c24)CCn2cccc2-3)cc1 [7g, 11-Hydroxy-12-(4-methoxyphenyl)-5,6-dihydropyrrolo[2″,1″:3′,4′]pyrazino[1′,2′:1,5] pyrrolo[2,3-d]pyridazin-8(9H)-one]	> 100
O=c1[nH]nc(O)c2c(-c3ccc(Cl)cc3)c3n(c12)CCn1cccc1-3 [7j, 12-(4-Chlorophenyl)-11-hydroxy-5,6-dihydropyrrolo[2″,1″:3′,4′]pyrazino[1′,2′:1,5] pyrrolo[2,3-d]pyridazin-8(9H)-one]	> 100
COc1cccc(-c2c3n(c4c(=O)[nH]nc(O)c24)CCn2cccc2-3)c1 [7f, 11-Hydroxy-12-(3-methoxyphenyl)-5,6-dihydropyrrolo[2″,1″:3′,4′]pyrazino[1′,2′:1,5] pyrrolo[2,3-d]pyridazin-8(9H)-one]	> 100
COc1cc(-c2c3n(c4c(=O)[nH]nc(O)c24)CCn2cccc2-3)cc(OC)c1OC [7q, 11-Hydroxy-12-(3,4,5-trimethoxyphenyl)-5,6-dihydropyrrolo[2″,1″:3′,4′]pyrazino [1′,2′:1,5]pyrrolo[2,3-d]pyridazin-8(9H)-one]	> 100
O=c1[nH]nc(O)c2c(-c3ccc(Br)cc3)c3n(c12)CCn1cccc1-3 [7l, 12-(4-Bromophenyl)-11-hydroxy-5,6-dihydropyrrolo[2″,1″:3′,4′]pyrazino[1′,2′:1,5] pyrrolo[2,3-d]pyridazin-8(9H)-one]	> 100
COC(=O)c1c(-c2ccc(O)c(OC)c2)c2n(c1C(=O)OC)CCn1cccc1-2 [5q, Dimethyl-1-(4-hydroxy-3-methoxyphenyl)-5,6-dihydrodipyrrolo[1,2-a:2′,1′-c]pyrazine-2,3-dicarboxylate]	> 100
COC(=O)c1c(-c2ccc(C)cc2)c2n(c1C(=O)OC)CCn1cccc1-2 [5f, Dimethyl-1-(4-tolyl)-5,6-dihydrodipyrrolo[1,2-a:2′,1′-c]pyrazine-2,3-dicarboxylate]	> 100
COC(=O)c1c(-c2ccc(Cl)cc2)c2n(c1C(=O)OC)CCn1cccc1-2 [5l, Dimethyl-1-(4-chlorophenyl)-5,6-dihydrodipyrrolo[1,2-a:2′,1′-c]pyrazine-2,3-dicarboxylate]	> 100
COC(=O)c1c(-c2ccc(F)cc2)c2n(c1C(=O)OC)CCn1cccc1-2 [5j, Dimethyl-1-(4-fluorophenyl)-5,6-dihydrodipyrrolo[1,2-a:2′,1′-c]pyrazine-2,3-dicarboxylate]	> 100
COC(=O)c1c(-c2cccc([N+](=O)[O-])c2)c2n(c1C(=O)OC)CCn1cccc1-2 [5o, Dimethyl-1-(3-nitrophenyl)-5,6-dihydrodipyrrolo[1,2-a:2′,1′-c]pyrazine-2,3-dicarboxylate]	> 100
